HCV core dimer: inhibitors of HCV core protein dimerization, primary screen, biochemical, TR-FRET, high-throughput. inhibition, % at 5 µM. TR-FRET GST/Flag-core106 dimerization, 1536-well. 0.33% of 300,000 active;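 active means inhibition above the mean of all tested compounds plus 3 SD, set per screening campaign, cut at about 45% in these data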
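Material: GST/Flag-tagged HCV core106 proteins. Incubation: 4 h, 22.5 °C incubation. Read-out basis: inhibition (%) from 671 over 617 nm ratio. Measured by: TR-FRET, excitation 340 nm, emission 617 and 671 nm.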
NS3 helicase inh: inhibitors of HCV NS3 helicase, primary screen, biochemical, Cy5 molecular beacon fluorescence. Hepatitis C virus NS3 helicase. NS3 helicase DNA unwinding. 0.56% of 290,000 active. inhibition, % at 10.9 µM;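 active means inhibition above the mean of all tested compounds plus 3 SD, set per campaign, cut at about 35% in these data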;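 further: 0% = DMSO wells and 100% = thioflavine S control wells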
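assay system = NS3 helicase fragment of HCV | buffer or medium = MOPS pH 6.5, MgCl2, DTT, Tween20, BSA | timing = 60 min unwinding reaction at 25 °C after ATP addition | signal = Cy5 beacon fluorescence read at start and 1 h | read-out basis = % inhibition of unwinding | control set = low DMSO, high thioflavine S at 110 µM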
PABP FP inh: PABP poly(A) RNA binding inhibitors, primary screen, biochemical, fluorescence polarization, uHTS; inhibition, % at 35 µM; Polyadenylate-binding protein 1 (Homo sapiens), P11940; 1% of 290,000 active; AID 2014, 2009;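 further: calls also rest on retests at 20 µM and on dose response follow-up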
Target sequence (P11940 whole entry, looked up): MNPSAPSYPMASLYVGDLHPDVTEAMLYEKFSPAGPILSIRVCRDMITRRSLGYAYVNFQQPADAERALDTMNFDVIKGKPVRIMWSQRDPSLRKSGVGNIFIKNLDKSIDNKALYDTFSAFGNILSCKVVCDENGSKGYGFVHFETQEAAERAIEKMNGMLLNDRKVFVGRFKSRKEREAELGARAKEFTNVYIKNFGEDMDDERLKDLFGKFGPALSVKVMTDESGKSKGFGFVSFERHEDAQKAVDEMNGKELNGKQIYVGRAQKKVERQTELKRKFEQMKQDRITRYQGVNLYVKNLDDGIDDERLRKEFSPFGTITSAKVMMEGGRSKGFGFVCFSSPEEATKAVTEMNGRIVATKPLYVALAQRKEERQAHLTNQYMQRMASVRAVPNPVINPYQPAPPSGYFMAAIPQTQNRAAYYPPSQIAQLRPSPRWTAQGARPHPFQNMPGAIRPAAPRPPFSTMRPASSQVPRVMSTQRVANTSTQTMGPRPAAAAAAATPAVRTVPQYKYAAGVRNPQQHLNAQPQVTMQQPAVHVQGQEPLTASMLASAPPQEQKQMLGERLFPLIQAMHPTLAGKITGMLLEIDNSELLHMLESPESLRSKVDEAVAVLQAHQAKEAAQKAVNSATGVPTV
eIF4H inh: human eIF4H binding inhibitors, primary screen, translation initiation inhibitor project, biochemical, uHTS, fluorescence polarization; eIF4H fluorescence polarization binding assay; inhibition, % at 35 µM; 0.94% of 290,000 active;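 further: calls also rest on retests at 20 µM and on dose response follow-up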
DNA FID counter-1: compounds displacing fluorescent DNA intercalator, primary screen, artefact control for HCV NS3 helicase inhibitor project, biochemical, FID fluorescence | DNA fluorescent intercalator displacement | inhibition, % at 7.9 µM | 0.17% of 290,000 active; in the data active means inhibition above about 37%;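 further: 0% = vehicle and 100% = reference compound; higher means more ethidium bromide displaced from hairpin DNA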
MLLE-PAM2 inh: inhibitors of PABP1 MLLE–PAM2 peptide binding, primary screen, biochemical, fluorescence polarization, FITC-PAM2, GST-MLLE; Polyadenylate-binding protein 1 (Homo sapiens), P11940; inhibition, % at 20 µM; 0.36% of 360,000 active; in the data active means inhibition above about 35%, passing the limit was not always enough;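 further: plate controls were DMSO wells with GST-MLLE for no effect and wells lacking GST-MLLE protein for full effect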
NS3 helicase cf: HCV NS3 helicase inhibitors, retest, confirmation, biochemical, Cy5 molecular beacon fluorescence, triplicate; 31% of 1,600 active; inhibition, % at 10.9 µM; shares compounds with NS3 helicase inh; AID 1943, 2009; NS3 helicase DNA unwinding;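 active means inhibition above the mean of all tested compounds plus 3 SD, cutoff set per campaign, cut at about 36% in these data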
DNA FID counter-2: compounds displacing fluorescent DNA intercalator, artefact control for HCV NS3 helicase inhibitor project, biochemical, FID fluorescence, triplicate; shares compounds with NS3 helicase inh; DNA fluorescent intercalator displacement; inhibition, % at 7.9 µM; 4% of 1,600 active; AID 1945, 2009; in the data active means inhibition above about 37%;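 further: 0% = vehicle and 100% = reference compound; higher means more displacement of ethidium bromide from the DNA hairpin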
DNA FID DR: compounds displacing fluorescent intercalator from DNA, dose response, counter-screen for HCV NS3 helicase inhibitor project, biochemical, fluorescence | shares compounds with NS3 helicase inh | fluorescent intercalator displacement from DNA | IC50, µM | 120 tested, under 10 active
Numbers without * were called inactive; u = inconclusive; x = no result shown. Sampled rows, rich in hits. Any-hit rate of the full collection: about 2%. Unless noted, how the calls were made is not given here.

SMILES	HCV core dimer	NS3 helicase inh	PABP FP inh	eIF4H inh	DNA FID counter-1	MLLE-PAM2 inh	NS3 helicase cf	DNA FID counter-2	others
C=CCN1C(=O)/C(=C2/Sc3ccccc3N2CC)SC1=S	-8.5	1.8	7.5	43.9	1.5	-0.5	x	x
CN(C)c1ccc(N2CN=C3SCC(=O)N3C2)cc1	-37.5	59.1*	9.2	4.4	7.4	5.9	-5.7	27.2
Cc1cc(NC(=O)CSc2nc(=O)cc(N)n2-c2ccc(Cl)cc2)no1	0.8	0.4	5.3	-9.0	-6.5	5.6	x	x
O=c1ccn([C@@H]2O[C@H](CNCC3=Cc4cc(O)ccc4OC3)[C@@H](O)[C@H]2O)c(=O)[nH]1	x	x	x	x	x	-0.5	x	x
Cc1ccc(OCc2cc(C(=O)N(C)Cc3cc(C4CC4)n[nH]3)no2)cc1C	1.2	-11.6	6.3	-5.9	-38.5	-4.3	x	x
CC(=O)N1C=Cc2c(c(C)c3c([nH]c4ccccc43)c2C)C1	x	39.3*	35.3	12.1	32.2	x	22.6	34.6
O=C(Nc1ccccc1)[C@@H]1[C@@H]2C(=O)N(c3ccc(F)cc3)C(=O)[C@@H]2[C@H]2C=CC=NN21	3.4	60.6*	11.4	-1.2	-6.3	12.2	-19.3	-7.4
O=C(NCc1cccc(C(F)(F)F)c1)c1ccc2nc([C@@H]3O[C@H](CO)[C@@H](O)[C@H]3O)[nH]c2c1	x	x	x	x	x	10.9	x	x
O=C(O)/C(=C\c1ccco1)NC(=O)c1cccc2ccccc12	0.4	53.2*	11.6	22.7	-11.9	11.4	-7.5	0.8
O=C1c2ccccc2C(=O)c2c(NCc3cccnc3)cccc21	3.4	1.7	11.4	10.7	7.2	-24.2	x	x
C=CCN(CC=C)Cc1c(O)ccc2c(=O)c(-c3ccccc3)coc12	6.8	-10.0	-7.4	1.4	0.1	4.1	x	x
Cc1cc(C)nc(N/N=C/C2=C(N3CCOCC3)C(=C\c3ccc(Cl)cc3)/CC2)n1	16.9	36.3*	5.3	9.2	-19.5	-11.8	-6.4	-9.6
Cc1cc(/C=C2\SC(=S)N(C)C2=O)c(C)n1-c1cccc(O)c1	-10.7	83.1*	u	u	-6.9	-116.7	-2.0	20.1
COc1ccc(C(=O)CC(=O)C(=O)Nc2ccc(Cl)cc2)cc1	0.5	42.5*	8.6	7.5	-12.6	1.1	-1.7	15.0
CC(=O)Oc1cccc(/C=c2\sc3nc(-c4ccco4)nn3c2=O)c1	7.2	23.9	6.4	18.5	-14.3	15.6	x	x
O=C(NNC1CC(=O)N(c2ccccc2)C1=O)c1ccc(COc2ccccc2Cl)o1 (centres undefined)	6.7	60.1*	2.8	20.3	-68.7	6.8	-11.9	-26.7
CCOc1cc(C(=O)Nc2ccc(N3CCN(S(C)(=O)=O)CC3)cc2)cc(OCC)c1OCC	14.3	39.1*	-0.6	-4.4	-12.3	5.5	-2.4	-28.6
COc1cccc(/C=C2/C(=O)NN(c3ccc(Br)cc3)C2=O)c1O	x	37.6*	8.6	5.3	-3.3	20.5	58.1*	8.0
COC(=O)c1sc(NC(=O)c2ccco2)nc1C	10.8	-4.5	6.1	-1.1	1.4	-1.4	x	x
Cc1ccc(C)c(C(=O)Cn2ncc(Cl)c(Cl)c2=O)c1	-67.8	10.1	11.0	-1.6	-9.4	-17.5	x	x
O=C(CN1C(=O)c2ccccc2S1(=O)=O)Nc1ncccn1	4.5	x	x	x	x	5.5	x	x
CC(=O)OCCCNc1cc(SCc2ccco2)c2nonc2c1[N+](=O)[O-]	36.4	40.9*	-0.8	93.6	-6.7	33.7	31.3	27.4
O=C(O)CCCN1C(=O)/C(=C\c2ccco2)SC1=S	x	39.2*	95.9*	99.9*	-10.2	25.6	28.6	5.1
O=C(CN1CCOc2ccccc21)NC1CCCCCCC1	-1.4	61.6*	x	x	-22.0	-9.0	-15.8	-26.7
CC1(C(=O)Nc2cccc3cccnc23)CCN1Cc1ccccc1OC(F)F (centres undefined)	x	x	x	x	x	5.9	x	x
SMILES	HCV core dimer	NS3 helicase inh	PABP FP inh	eIF4H inh	DNA FID counter-1	MLLE-PAM2 inh	NS3 helicase cf	DNA FID counter-2	others
O=C(/C(=N/N=C/c1ccc(O)c(O)c1O)c1ccccc1)c1ccccc1	33.0	49.4*	-2.7	84.6	-16.4	21.8	0.9	27.1
O=C1C(=C2CCCCC2)SC(=S)N1Cc1ccco1	16.3	71.5*	25.1	3.7	-15.3	21.3	-22.6	-4.9
COc1cccc(NC(=O)C(c2ccccc2)N2CCN(CC(=O)N3CCOCC3)CC2)c1 (centres undefined)	x	x	x	x	x	-23.7	x	x
O=C(CNCc1ccc(Cl)cc1)Nc1cc(S(=O)(=O)N2CCCC2)ccc1Cl	x	x	x	x	x	5.2	x	x
O=C(O)C(O)Cc1c[nH]c2ccccc12 (centres undefined)	-2.2	-0.7	13.2	2.5	-0.1	-10.7	x	x
CC(=O)[C@@H]1[C@@H]2C(=O)N(c3ccc(F)c(Cl)c3)C(=O)[C@@H]2C2c3ccccc3C=CN21 (some centres undefined)	31.6	7.2	4.0	58.6	-16.0	x	x	x
CC(=O)c1cccc(Nc2nc(-c3cccnc3)cs2)c1	x	44.0*	16.7	-0.5	-12.4	0.3	6.2	-10.5
Cc1c(C(=O)O)sc2nc(/C=C/c3cccc(F)c3)[nH]c(=O)c12	6.8	63.3*	18.3	-5.9	-17.2	-7.1	-11.8	10.5
CC(NC(=O)OCc1ccccc1)C(=O)NCC(=O)NC(Cc1ccc(OC(C)(C)C)cc1)C(=O)OC(C)(C)C (centres undefined)	-1.8	-22.7	-1.1	-12.3	-62.2	-2.6	x	x
O=C(c1ccc2nc(-c3ccco3)c(-c3ccco3)nc2c1)N1CCN(c2ncccn2)CC1	62.5*	52.8*	66.8*	85.0*	-28.8	24.2	83.6*	18.5	DNA FID DR=>79.4
CC(C)(C)OC(=O)NCCc1onc(-c2ccccc2F)c1C(=O)O	x	x	x	x	x	-6.0	x	x

Assay outcomes (PubChem)
